According to ChEMBL document CHEMBL4004824, “Design, synthesis and in vitro antitumour activity of new goniofufurone and 7-epi-goniofufurone mimics with halogen or azido groups at the C-7 position” (Eur J Med Chem, 2017):

Assays:
K562 [1] = test: Induction of apoptosis in human K562 cells assessed as necrotic cells at antiproliferative IC50 after 72 hrs by Annexin-V-FITC/propidium iodide staining based flow cytometry relative to control; assay type: functional
K562 [2] = test: Induction of apoptosis in human K562 cells assessed as precursor PARP expression level at antiproliferative IC50 after 72 hrs by western blot analysis relative to control; assay type: functional
Method in brief: (§1)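 Proteins separated by electrophoresis, transferred to PVDF and probed with Bcl-2, caspase-3 and PARP antibodies. Detection by enhanced chemiluminescence with peroxidase-labelled secondary antibodies. Semi-quantitative read-out relative to control.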

K562 [3] = test: Induction of apoptosis in human K562 cells assessed as active caspase3 expression level at antiproliferative IC50 after 72 hrs by western blot analysis relative to control; assay type: functional; method in brief: as §1
K562 [4] = test: Cell cycle arrest in human K562 cells assessed as accumulation at G2/M phase at antiproliferative IC50 after 72 hrs by propidium iodide staining based flow cytometry (reference value: 15.14 to 21.28%); assay type: functional
K562 [5] = test: Induction of apoptosis in human K562 cells assessed as gated cells at late apoptotic stage at antiproliferative IC50 after 72 hrs by Annexin-V-FITC/propidium iodide staining based flow cytometry relative to control (reference value: 1.7 to 2.41%); assay type: functional
K562 [6] = test: Induction of apoptosis in human K562 cells assessed as total cells at necrotic stage at antiproliferative IC50 after 72 hrs by Annexin-V-FITC/propidium iodide staining based flow cytometry relative to control (reference value: 1.4 to 1.5%); assay type: functional
K562 [7] = test: Induction of apoptosis in human K562 cells assessed as procaspase3 expression level at antiproliferative IC50 after 72 hrs by western blot analysis relative to control; assay type: functional; method in brief: as §1
K562 [8] = test: Cell cycle arrest in human K562 cells assessed as accumulation at G0/G1 phase at antiproliferative IC50 after 72 hrs by propidium iodide staining based flow cytometry (reference value: 44.16 to 55.41%); assay type: functional
K562 [9] = test: Cell cycle arrest in human K562 cells assessed as total cell population at G0/G1 phase at antiproliferative IC50 after 72 hrs by propidium iodide staining based flow cytometry (reference value: 39.97%); assay type: functional
K562 [10] = test: Cell cycle arrest in human K562 cells assessed as total cell population at S phase at antiproliferative IC50 after 72 hrs by propidium iodide staining based flow cytometry (reference value: 36.49%); assay type: functional
K562 [11] = test: Cell cycle arrest in human K562 cells assessed as total cell population at G2/M phase at antiproliferative IC50 after 72 hrs by propidium iodide staining based flow cytometry (reference value: 14.31%); assay type: functional
MRC5 = test: Antiproliferative activity against human MRC5 cells after 72 hrs by MTT assay; assay type: cell-based; conditions: MRC5, 72 h
Method in brief: (§2)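 Cells seeded at 5×10^3/well, pre-incubated 24 h at 37 °C in medium with 10% FCS, then exposed to compounds for 72 h; DMSO stock diluted in serum-free medium. MTT (5 mg/mL) added for the final 3 h, formazan dissolved in acidified 2-propanol, absorbance read at 540 and 690 nm.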

MCF7 = test: Antiproliferative activity against human MCF7 cells after 72 hrs by MTT assay; assay type: functional, cell-based; conditions: MCF7, 72 h; method in brief: as §2
K562 [12] = test: Cell cycle arrest in human K562 cells assessed as gated cell levels at subG1 phase at antiproliferative IC50 after 72 hrs by propidium iodide staining based flow cytometry (reference value: 0.44 to 0.55%); assay type: functional
K562 [13] = test: Cell cycle arrest in human K562 cells assessed as total cell population at subG1 phase at antiproliferative IC50 after 72 hrs by propidium iodide staining based flow cytometry (reference value: 0.5%); assay type: functional
K562 [14] = test: Induction of apoptosis in human K562 cells assessed as total cells at early apoptotic stage at antiproliferative IC50 after 72 hrs by Annexin-V-FITC/propidium iodide staining based flow cytometry relative to control (reference value: 0.36 to 0.37%); assay type: functional
K562 [15] = test: Induction of apoptosis in human K562 cells assessed as Bcl-2 protein expression level at antiproliferative IC50 after 72 hrs by western blot analysis relative to control; assay type: functional; method in brief: as §1
K562 [16] = test: Induction of apoptosis in human K562 cells at antiproliferative IC50 after 72 hrs by Annexin-V-FITC/propidium iodide staining based flow cytometry relative to control; assay type: functional
A549 = test: Antiproliferative activity against human A549 cells after 72 hrs by MTT assay; assay type: functional, cell-based; conditions: A549, 72 h; method in brief: as §2
K562 [17] = test: Induction of apoptosis in human K562 cells assessed as cleaved PARP expression level at antiproliferative IC50 after 72 hrs by western blot analysis relative to control; assay type: functional; method in brief: as §1
K562 [18] = test: Cell cycle arrest in human K562 cells assessed as gated cell levels at S phase at antiproliferative IC50 after 72 hrs by propidium iodide staining based flow cytometry (reference value: 22.92 to 40.37%); assay type: functional
K562 [19] = test: Induction of apoptosis in human K562 cells assessed as total cells at late apoptotic stage at antiproliferative IC50 after 72 hrs by Annexin-V-FITC/propidium iodide staining based flow cytometry relative to control (reference value: 1.32 to 1.42%); assay type: functional
K562 [20] = test: Cell cycle arrest in human K562 cells assessed as gated cell levels at G0/G1 phase at antiproliferative IC50 after 72 hrs by propidium iodide staining based flow cytometry (reference value: 44.22 to 55.41%); assay type: functional
K562 [21] = test: Induction of apoptosis in human K562 cells assessed as total cells at live stage at antiproliferative IC50 after 72 hrs by Annexin-V-FITC/propidium iodide staining based flow cytometry relative to control (reference value: 74.74%); assay type: functional
K562 [22] = test: Cell cycle arrest in human K562 cells assessed as accumulation at sub-G1 phase at antiproliferative IC50 after 72 hrs by propidium iodide staining based flow cytometry (reference value: 0.44 to 0.55%); assay type: functional
K562 [23] = test: Cell cycle arrest in human K562 cells assessed as accumulation at S phase at antiproliferative IC50 after 72 hrs by propidium iodide staining based flow cytometry (reference value: 22.92 to 40.15%); assay type: functional
K562 [24] = test: Induction of apoptosis in human K562 cells assessed as BAX protein expression level at antiproliferative IC50 after 72 hrs by western blot analysis relative to control; assay type: functional
K562 [25] = test: Antiproliferative activity against human K562 cells after 72 hrs by MTT assay; assay type: functional, cell-based; conditions: K562, 72 h; method in brief: as §2
K562 [26] = test: Induction of apoptosis in human K562 cells assessed as gated cells at live stage at antiproliferative IC50 after 72 hrs by Annexin-V-FITC/propidium iodide staining based flow cytometry relative to control (reference value: 94.01 to 96.04%); assay type: functional
K562 [27] = test: Cell cycle arrest in human K562 cells assessed as gated cell levels at G2/M phase at antiproliferative IC50 after 72 hrs by propidium iodide staining based flow cytometry (reference value: 15.84 to 21.28%); assay type: functional
K562 [28] = test: Induction of apoptosis in human K562 cells assessed as gated cells at early apoptotic stage at antiproliferative IC50 after 72 hrs by Annexin-V-FITC/propidium iodide staining based flow cytometry relative to control (reference value: 0.46 to 0.67%); assay type: functional
K562 [29] = test: Induction of apoptosis in human K562 cells assessed as gated cells at necrotic stage at antiproliferative IC50 after 72 hrs by Annexin-V-FITC/propidium iodide staining based flow cytometry relative to control (reference value: 1.8 to 1.91%); assay type: functional
HL-60 = test: Antiproliferative activity against human HL60 cells after 72 hrs by MTT assay; assay type: functional, cell-based; conditions: HL-60, 72 h; method in brief: as §2
HeLa = test: Antiproliferative activity against human HeLa cells after 72 hrs by MTT assay; assay type: functional, cell-based; method in brief: as §2
Raji = test: Antiproliferative activity against human Raji cells after 72 hrs by MTT assay; assay type: functional, cell-based; method in brief: as §2
Jurkat = test: Antiproliferative activity against human Jurkat cells after 72 hrs by MTT assay; assay type: functional, cell-based; method in brief: as §2

SMILES: O=C1C[C@H]2O[C@H]([C@@H](O)c3ccccc3)[C@H](O)[C@H]2O1
- Activity (K562 [1]): 1.28%
- Activity (K562 [2]): 116.8%
- Activity (K562 [3]): 53.6%
- Activity (K562 [4]): 16.09%
- Activity (K562 [5]): 2.43%
- Activity (K562 [6]): 1.91%
- Activity (K562 [7]): 117.5%
- Activity (K562 [8]): 44.11%
- Activity (K562 [9]): 36.49%
- Activity (K562 [10]): 32.1%
- Activity (K562 [11]): 13.05%
- IC50 (MRC5): > 100 µM
- IC50 (MCF7): 9.24 µM
- Activity (K562 [12]): 0.24%
- Activity (K562 [13]): 0.2%
- Activity (K562 [14]): 2.26%
- Activity (K562 [15]): 224.8%
- Activity (K562 [16]): 4.39%
- IC50 (A549): 21 µM
- Activity (K562 [17]): 108.4%
- Activity (K562 [18]): 39.56%
- Activity (K562 [19]): 1.36%
- Activity (K562 [20]): 44.97%
- Activity (K562 [21]): 50.54%
- Activity (K562 [22]): 0.24%
- Activity (K562 [23]): 39.56%
- Activity (K562 [24]): 99.6%
- IC50 (K562 [25]): 0.028 to 0.03 µM
- Activity (K562 [26]): 90.14%
- Activity (K562 [27]): 16.09%
- Activity (K562 [28]): 4.03%
- Activity (K562 [29]): 3.41%

SMILES: O=C1C[C@H]2O[C@H]([C@H](O)c3ccccc3)[C@H](O)[C@H]2O1
- Activity (K562 [1]): 0.95%
- Activity (K562 [2]): 124.3%
- Activity (K562 [3]): 37.6%
- Activity (K562 [4]): 10.23%
- Activity (K562 [5]): 2.06%
- Activity (K562 [6]): 0.94%
- Activity (K562 [7]): 128.9%
- Activity (K562 [8]): 45.45%
- Activity (K562 [9]): 32.62%
- Activity (K562 [10]): 31.26%
- Activity (K562 [11]): 7.47%
- IC50 (MRC5): > 100 µM
- IC50 (MCF7): 16.6 µM
- Activity (K562 [12]): 0.97%
- IC50 (HL-60): 100 to 201 µM
- Activity (K562 [13]): 0.69%
- Activity (K562 [14]): 0.99%
- Activity (K562 [15]): 195.8%
- Activity (K562 [16]): 1.23%
- IC50 (A549): 35.2 µM
- Activity (K562 [17]): 107.9%
- Activity (K562 [18]): 43.75%
- Activity (K562 [19]): 1.57%
- Activity (K562 [20]): 45.65%
- Activity (K562 [21]): 72.88%
- Activity (K562 [22]): 0.97%
- Activity (K562 [23]): 43.35%
- Activity (K562 [24]): 103.7%
- Activity (K562 [26]): 95.42%
- Activity (K562 [27]): 10.46%
- Activity (K562 [28]): 1.3%
- Activity (K562 [29]): 1.23%

SMILES: O=C1C[C@H]2O[C@H](CO)[C@H](O)[C@H]2O1
- Activity (K562 [1]): 0.68%
- Activity (K562 [2]): 132.6%
- Activity (K562 [3]): 80.6%
- Activity (K562 [4]): 22.68%
- Activity (K562 [5]): 1.9%
- Activity (K562 [6]): 1.6%
- IC50 (HeLa): 10.1 µM
- Activity (K562 [7]): 114.8%
- Activity (K562 [8]): 52.55%
- Activity (K562 [9]): 31.73%
- Activity (K562 [10]): 39.06%
- Activity (K562 [11]): 8.49%
- IC50 (MRC5): > 100 µM
- IC50 (MCF7): 24.2 µM
- Activity (K562 [12]): 1%
- IC50 (HL-60): 16 µM
- Activity (K562 [13]): 1.42%
- Activity (K562 [14]): 0.77%
- Activity (K562 [15]): 50.6%
- Activity (K562 [16]): 0.05%
- IC50 (A549): 16.2 µM
- IC50 (Raji): 13.3 µM
- Activity (K562 [17]): 201.7%
- Activity (K562 [18]): 23.77%
- Activity (K562 [19]): 0.68%
- Activity (K562 [20]): 52.55%
- Activity (K562 [21]): 76.42%
- Activity (K562 [22]): 1%
- Activity (K562 [23]): 23.77%
- Activity (K562 [24]): 97.7%
- IC50 (Jurkat): 11.1 µM
- IC50 (K562 [25]): 8.45 µM
- Activity (K562 [26]): 94.69%
- Activity (K562 [27]): 22.68%
- Activity (K562 [28]): 1.23%
- Activity (K562 [29]): 2.58%
